Laboratory results taken from ChEMBL document CHEMBL1142136, “Contribution of target gene mutations and efflux to decreased susceptibility of Salmonella enterica serovar typhimurium to fluoroquinolones and other antimicrobials” (2007).
Converted amounts (≈) assume the structure as drawn.

Experiments:
Type in all cases: functional, Salmonella enterica subsp. enterica serovar Typhimurium
Salmonella typhimurium [1] = assay: Antimicrobial activity against Salmonella enterica serovar Typhimurium CHS38 acrAB::Kan with GyrA D87G mutation
Outline: (§1)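 MICs measured by broth microdilution on the Sensititre automated system and interpreted by CLSI broth microdilution standards. Ciprofloxacin was also tested by agar dilution, widening the range to 0.0075–128 μg/ml. Quality control strains were E. coli ATCC 25922 and 35218, E. faecalis ATCC 29212, S. aureus ATCC 29213 and P. aeruginosa ATCC 27853.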

Salmonella typhimurium [2] = assay: Antimicrobial activity against Salmonella enterica serovar Typhimurium S21-3 tolC::Kan with GyrA S83F, ParC S80I mutation; outline: as §1
Salmonella typhimurium [3] = assay: Antimicrobial activity against Salmonella enterica serovar Typhimurium S21-3 with GyrA S83F, ParC S80I mutation; outline: as §1
Salmonella typhimurium [4] = assay: Antimicrobial activity against Salmonella enterica serovar Typhimurium CS3 with GyrA S83F, D87N, ParC S80I mutation; outline: as §1
Salmonella typhimurium [5] = assay: Antimicrobial activity against Salmonella enterica serovar Typhimurium CHS18 gyrA+ with GyrA S38F mutation; outline: as §1
Salmonella typhimurium [6] = assay: Antimicrobial activity against Salmonella enterica serovar Typhimurium CHS14 gyrA+ with GyrA D87G mutation; outline: as §1
Salmonella typhimurium [7] = assay: Antimicrobial activity against Salmonella enterica serovar Typhimurium CHS18 acrAB::Kan with GyrA S38F mutation; outline: as §1
Salmonella typhimurium [8] = assay: Antimicrobial activity against Salmonella enterica serovar Typhimurium S21-2 tolC::Kan with GyrA S83F, ParC S80I mutation; outline: as §1
Salmonella typhimurium [9] = assay: Antimicrobial activity against Salmonella enterica serovar Typhimurium S21 tolC::Kan
Outline: (§2)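 MICs by automated broth microdilution panels, interpreted to CLSI broth microdilution standards. Ciprofloxacin additionally tested by agar dilution across 0.0075 to 128 μg/ml. Quality control strains: E. coli ATCC 25922 and 35218, Enterococcus faecalis ATCC 29212, S. aureus ATCC 29213, P. aeruginosa ATCC 27853. Test strains are kanamycin-marked deletion mutants of ground-beef isolate S21.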

Salmonella typhimurium [10] = assay: Antimicrobial activity against Salmonella enterica serovar Typhimurium CS9 with GyrA S83F, D87N, ParC S80I mutation; outline: as §1
Salmonella typhimurium [11] = assay: Antimicrobial activity against Salmonella enterica serovar Typhimurium S21-3 acrAB::Kan with GyrA S83F, ParC S80I mutation; outline: as §1
Salmonella typhimurium [12] = assay: Antimicrobial activity against Salmonella enterica serovar Typhimurium CS1 tolC::Kan with GyrA S83F, D87N, ParC S80I mutation; outline: as §1
Salmonella typhimurium [13] = assay: Antimicrobial activity against Salmonella enterica serovar Typhimurium S21-4 with GyrA S83F, ParC S80I mutation; outline: as §1
Salmonella typhimurium [14] = assay: Antimicrobial activity against Salmonella enterica serovar Typhimurium GyrA S21-1 acrAB::Kan with GyrA S83F mutation; outline: as §1
Salmonella typhimurium [15] = assay: Antimicrobial activity against Salmonella enterica serovar Typhimurium S21-3 gyrA+ with ParC S80I mutation; outline: as §1
Salmonella typhimurium [16] = assay: Antimicrobial activity against Salmonella enterica serovar Typhimurium S21-4 acrAB::Kan with GyrA S83F, ParC S80I mutation; outline: as §1
Salmonella typhimurium [17] = assay: Antimicrobial activity against Salmonella enterica serovar Typhimurium CS9 acrAB::Kan with GyrA S83F, D87N, ParC S80I mutation; outline: as §1
Salmonella typhimurium [18] = assay: Antimicrobial activity against Salmonella enterica serovar Typhimurium CS1 with GyrA S83F, D87N, ParC S80I mutation; outline: as §1
Salmonella typhimurium [19] = assay: Antimicrobial activity against Salmonella enterica serovar Typhimurium S21-2 acrAB::Kan with GyrA S83F, ParC S80I mutation; outline: as §1
Salmonella typhimurium [20] = assay: Antimicrobial activity against Salmonella enterica serovar Typhimurium CHS38 with GyrA D87G mutation; outline: as §1
Salmonella typhimurium [21] = assay: Antimicrobial activity against Salmonella enterica serovar Typhimurium S21-1 GyrA S83F mutant; outline: as §1
Salmonella typhimurium [22] = assay: Antimicrobial activity against Salmonella enterica serovar Typhimurium S21-2 with GyrA S83F, ParC S80I mutation; outline: as §1
Salmonella typhimurium [23] = assay: Antimicrobial activity against Salmonella enterica serovar Typhimurium S21 acrAB::Kan; outline: as §2
Salmonella typhimurium [24] = assay: Antimicrobial activity against Salmonella enterica serovar Typhimurium CS3 acrAB::Kan with GyrA S83F, D87N, ParC S80I mutation; outline: as §1
Salmonella typhimurium [25] = assay: Antimicrobial activity against Salmonella enterica serovar Typhimurium S21 gyrA+; outline: as §1
Salmonella typhimurium [26] = assay: Antimicrobial activity against Salmonella enterica serovar Typhimurium CS1 gyrA+ with GyrA S83F, D87N, ParC S80I mutation; outline: as §1
Salmonella typhimurium [27] = assay: Antimicrobial activity against Salmonella enterica serovar Typhimurium CHS38 tolC::Kan with GyrA D87G mutation; outline: as §1
Salmonella typhimurium [28] = assay: Antimicrobial activity against Salmonella enterica serovar Typhimurium CS3 tolC::Kan with GyrA S83F, D87N, parC S80I mutation; outline: as §1
Salmonella typhimurium [29] = assay: Antimicrobial activity against Salmonella enterica serovar Typhimurium CS3 gyrA+ with GyrA S83F, D87N, ParC S80I mutation; outline: as §1
Salmonella typhimurium [30] = assay: Antimicrobial activity against Salmonella enterica serovar Typhimurium CHS14 acrAB::Kan with GyrA D87G mutation; outline: as §1
Salmonella typhimurium [31] = assay: Antimicrobial activity against Salmonella enterica serovar Typhimurium CHS18 with GyrA S38F mutation; outline: as §1
Salmonella typhimurium [32] = assay: Antimicrobial activity against Salmonella enterica serovar Typhimurium CHS18 tolC::Kan with GyrA S38F mutation; outline: as §1
Salmonella typhimurium [33] = assay: Antimicrobial activity against Salmonella enterica serovar Typhimurium CHS38 gyrA+ with GyrA D87G mutation; outline: as §1
Salmonella typhimurium [34] = assay: Antimicrobial activity against Salmonella enterica serovar Typhimurium S21-1 tolC::Kan with GyrA S83F mutation; outline: as §1
Salmonella typhimurium [35] = assay: Antimicrobial activity against Salmonella enterica serovar Typhimurium CS9 tolC::Kan with GyrA S83F, D87N, ParC S80I mutation; outline: as §1
Salmonella typhimurium [36] = assay: Antimicrobial activity against Salmonella enterica serovar Typhimurium CS1 acrAB::Kan with GyrA S83F, D87N, ParC S80I mutation; outline: as §1
Salmonella typhimurium [37] = assay: Antimicrobial activity against Salmonella enterica serovar Typhimurium CHS14 tolC::Kan with GyrA D87G mutant; outline: as §1
Salmonella typhimurium [38] = assay: Antimicrobial activity against Salmonella enterica serovar Typhimurium CS9 gyrA+ with GyrA S83F, D87N, ParC S80I mutation; outline: as §1
Salmonella typhimurium [39] = assay: Antimicrobial activity against Salmonella enterica serovar Typhimurium CHS14 with GyrA D87G mutation; outline: as §1
Salmonella typhimurium [40] = assay: Antimicrobial activity against Salmonella enterica serovar Typhimurium S21-4 tolC::Kan with GyrA S83F, ParC S80I mutation; outline: as §1
Salmonella typhimurium [41] = assay: Antimicrobial activity against Salmonella enterica serovar Typhimurium S21-2 gyrA+ with ParC S80I mutation; outline: as §1
Salmonella typhimurium [42] = assay: Antimicrobial activity against Salmonella enterica serovar Typhimurium S21; outline: as §1
Salmonella typhimurium [43] = assay: Antimicrobial activity against Salmonella enterica serovar Typhimurium S21-1 gyrA+; outline: as §1
Salmonella typhimurium [44] = assay: Antimicrobial activity against Salmonella enterica serovar Typhimurium S21-4 gyrA+ with ParC S80I mutation; outline: as §1

O=C(O)c1cn(-c2ccc(F)cc2)c2cc(N3CCNCC3)c(F)cc2c1=O [SARAFLOXACIN]
MIC (Salmonella typhimurium [1]): 0.03 µg/mL (≈ 0.0778 µM) | MIC (Salmonella typhimurium [2]): 0.5 µg/mL (≈ 1.3 µM) | MIC (Salmonella typhimurium [3]): > 16 µg/mL | MIC (Salmonella typhimurium [4]): 16 µg/mL (≈ 41.5 µM) | MIC (Salmonella typhimurium [5]): 0.06 µg/mL (≈ 0.156 µM) | MIC (Salmonella typhimurium [6]): 0.03 µg/mL (≈ 0.0778 µM) | MIC (Salmonella typhimurium [7]): 0.03 µg/mL (≈ 0.0778 µM) | MIC (Salmonella typhimurium [8]): 0.5 µg/mL (≈ 1.3 µM) | MIC (Salmonella typhimurium [9]): < 0.015 µg/mL | MIC (Salmonella typhimurium [10]): > 16 µg/mL | MIC (Salmonella typhimurium [11]): 0.5 µg/mL (≈ 1.3 µM) | MIC (Salmonella typhimurium [12]): 4 µg/mL (≈ 10.4 µM) | MIC (Salmonella typhimurium [13]): > 16 µg/mL | MIC (Salmonella typhimurium [14]): 0.12 µg/mL (≈ 0.311 µM) | MIC (Salmonella typhimurium [15]): 1 µg/mL (≈ 2.59 µM) | MIC (Salmonella typhimurium [16]): 0.5 µg/mL (≈ 1.3 µM) | MIC (Salmonella typhimurium [17]): 4 µg/mL (≈ 10.4 µM) | MIC (Salmonella typhimurium [18]): 16 µg/mL (≈ 41.5 µM) | MIC (Salmonella typhimurium [19]): 0.5 µg/mL (≈ 1.3 µM) | MIC (Salmonella typhimurium [20]): 0.12 µg/mL (≈ 0.311 µM) | MIC (Salmonella typhimurium [21]): 1 µg/mL (≈ 2.59 µM) | MIC (Salmonella typhimurium [22]): 8 µg/mL (≈ 20.8 µM) | MIC (Salmonella typhimurium [23]): < 0.015 µg/mL | MIC (Salmonella typhimurium [24]): 4 µg/mL (≈ 10.4 µM) | MIC (Salmonella typhimurium [25]): 0.03 µg/mL (≈ 0.0778 µM) | MIC (Salmonella typhimurium [26]): 0.06 µg/mL (≈ 0.156 µM) | MIC (Salmonella typhimurium [27]): < 0.015 µg/mL | MIC (Salmonella typhimurium [28]): 4 µg/mL (≈ 10.4 µM) | MIC (Salmonella typhimurium [29]): 0.06 µg/mL (≈ 0.156 µM) | MIC (Salmonella typhimurium [30]): < 0.015 µg/mL | MIC (Salmonella typhimurium [31]): 0.25 µg/mL (≈ 0.649 µM) | MIC (Salmonella typhimurium [32]): 0.03 µg/mL (≈ 0.0778 µM) | MIC (Salmonella typhimurium [33]): < 0.015 µg/mL | MIC (Salmonella typhimurium [34]): 0.12 µg/mL (≈ 0.311 µM) | MIC (Salmonella typhimurium [35]): 4 µg/mL (≈ 10.4 µM) | MIC (Salmonella typhimurium [36]): 4 µg/mL (≈ 10.4 µM) | MIC (Salmonella typhimurium [37]): < 0.015 µg/mL | MIC (Salmonella typhimurium [38]): 0.03 µg/mL (≈ 0.0778 µM) | MIC (Salmonella typhimurium [39]): 0.25 µg/mL (≈ 0.649 µM) | MIC (Salmonella typhimurium [40]): 0.5 µg/mL (≈ 1.3 µM) | MIC (Salmonella typhimurium [41]): 0.25 µg/mL (≈ 0.649 µM) | MIC (Salmonella typhimurium [42]): 0.03 µg/mL (≈ 0.0778 µM) | MIC (Salmonella typhimurium [43]): 0.03 µg/mL (≈ 0.0778 µM) | MIC (Salmonella typhimurium [44]): 2 µg/mL (≈ 5.19 µM)
